A short description of data set [1]: melting temperature; fluorescence melt of hairpins on a sequencing array, two-state fit, raised by 9.35 °C to match UV melts. The following applies: sodium 0.088 M. In a few lines: (§1)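 Folding enthalpy and melting temperature were estimated with bootstrapped two-state fits and combined across four replicates by inverse-variance weighting, with fitted temperatures raised by 9.35 °C to match UV melts. The data were Cy3 fluorescence of library hairpins, with annealed Cy3 and quencher oligos, on a sequenced MiSeq flow cell in 50 mM Na-HEPES pH 8.0, 25 mM NaCl, imaged in 2.5 °C steps up to 60 °C and normalised to pre-quench Cy3 and control constructs.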

The nature of data set [2]: folding enthalpy; higher = less favourable; fluorescence melt of hairpins on a sequencing array, two-state fit. The following applies: sodium 0.088 M. In a few lines:
as §1

As for GTAGGGCGAAAGCCTTAC (((.(((....))).))), in data set [1], the Tm is 50.4 °C. Besides, the folding enthalpy in data set [2] was -20.2 kcal/mol.

As to GTAGGGGCGAAAGCCTAC (((..(((....)))))), the Tm in data set [1] was found to be 37.9 °C. The folding enthalpy in data set [2] was -10.8 kcal/mol.

GTAGGGGGAAACCTCTAC ((((.((....)).)))): in data set [1], the Tm amounted to 44.6 °C. Further, the folding enthalpy in data set [2] is -33 kcal/mol.

On to GTAGGGGGAAACCTCTGC (.((.((....)).)).), for which the Tm in data set [1] came to 31.9 °C. In data set [2], the folding enthalpy is -16.8 kcal/mol.

With GTAGGGTCGAAAGACTAC (((..(((....)))))), the Tm in data set [1] turned out to be 32.5 °C. In data set [2], the folding enthalpy was -12.2 kcal/mol.

As to GTAGGTCGAAAGACATAC (((.(((....))).))), the Tm in data set [1] stood at 51.9 °C. Further, the folding enthalpy in data set [2] is -29.7 kcal/mol.

For GTAGGTGAAAACCTAC ((((((....)))))), the Tm in data set [1] is 56.4 °C. Moreover, the folding enthalpy in data set [2] is -30.9 kcal/mol.

As for GTAGGTGGAAACACCTGC (.(((((....))))).), the Tm in data set [1] stood at 53.4 °C. Besides, the folding enthalpy in data set [2] was -18.5 kcal/mol.

Turning to GTAGGTGGAAACATCTAC ((((.((....)).)))), the Tm in data set [1] was determined as 42.4 °C. Besides, the folding enthalpy in data set [2] was -31.3 kcal/mol.

Consider GTAGGTGGAAACGCCTAC (((((.(....).))))), for which the Tm in data set [1] stood at 51.9 °C. The folding enthalpy in data set [2] is -32.8 kcal/mol.

Regarding GTAGTACGAAAGTAGTAC (((.(((....))).))), the Tm in data set [1] stood at 47.3 °C. Moreover, the folding enthalpy in data set [2] was -33.5 kcal/mol.

Regarding GTAGTACGAAAGTATAC (((.(((....)))))), the Tm in data set [1] came out at 32 °C. In data set [2], the folding enthalpy is -17.1 kcal/mol.

Regarding GTAGTAGGAAACTACTAC (((((((....))))))), in data set [1], the Tm was determined as 53.3 °C. Moreover, the folding enthalpy in data set [2] was -41.9 kcal/mol.

GTAGTAGGAAACTGCTAC ((((.((....)).)))): the Tm in data set [1] is 44.7 °C. Moreover, the folding enthalpy in data set [2] is -30.5 kcal/mol.

On to GTAGTATCGAAAGATTAC (((..(((....)))))), for which the Tm in data set [1] was determined as 26.1 °C. Further, in data set [2], the folding enthalpy was -12.9 kcal/mol.

With GTAGTCCGAAAGGAGTAC (((.(((....))).))), the Tm in data set [1] stood at 54.1 °C. In data set [2], the folding enthalpy was -43.5 kcal/mol.

Consider GTAGTCGAAAGACGGTAC ((((((....)))..))), for which the Tm in data set [1] is 39.2 °C. For the same sequence, the folding enthalpy in data set [2] is -11.8 kcal/mol.

As for GTAGTCGAAAGACTAC ((((((....)))))), the Tm in data set [1] was 64.1 °C. Further, in data set [2], the folding enthalpy is -31.9 kcal/mol.

Regarding GTAGTCGAAAGACTCTAC ((((((....)))..))), the Tm in data set [1] was 36.2 °C. Moreover, the folding enthalpy in data set [2] is -12.8 kcal/mol.

GTAGTCGGAAACGACTAC (((((((....))))))): in data set [1], the Tm was 64.8 °C. In addition, the folding enthalpy in data set [2] was -41.2 kcal/mol.

On to GTAGTGGCGAAAGCCTAC (((..(((....)))))), for which the Tm in data set [1] is 35.4 °C. Further, the folding enthalpy in data set [2] is -11.6 kcal/mol.

On to GTAGTGGGAAACCACCAC ((.((((....)))).)), for which the Tm in data set [1] worked out at 33.5 °C. Further, in data set [2], the folding enthalpy was -16.3 kcal/mol.

For GTAGTGGGAAACTACTGC (.(((.(....).))).), in data set [1], the Tm came to 46 °C. Further, the folding enthalpy in data set [2] is -28.8 kcal/mol.

Consider GTAGTTGGAAACAACTAC (((((((....))))))), for which the Tm in data set [1] worked out at 56.1 °C. Besides, in data set [2], the folding enthalpy was -43.5 kcal/mol.

Turning to GTAGTTGGAAACAGCTAC ((((.((....)).)))), the Tm in data set [1] is 42.9 °C. The folding enthalpy in data set [2] is -29.4 kcal/mol.

Turning to GTATAACCGAAAGGTTAC (((..(((....)))))), in data set [1], the Tm stood at 31.8 °C. The folding enthalpy in data set [2] was -11.4 kcal/mol.

In the case of GTATAACGAAAGTTCTAC (((.(((....))).))), in data set [1], the Tm turned out to be 31.1 °C. Moreover, the folding enthalpy in data set [2] was -20 kcal/mol.

Regarding GTATAAGGAAACTTATGC (.(((((....))))).), the Tm in data set [1] came to 31.6 °C. In addition, in data set [2], the folding enthalpy is -18.5 kcal/mol.

For GTATACGAAAGTAGATAC ((((((....)))..))), the Tm in data set [1] came to 24.9 °C. Besides, the folding enthalpy in data set [2] is -10.1 kcal/mol.

With GTATACGAAAGTATCTAC ((((((....)))..))), the Tm in data set [1] worked out at 32.5 °C. Moreover, the folding enthalpy in data set [2] was -18.6 kcal/mol.

Take GTATACGAAAGTATGTAC ((((((....)))..))): the Tm in data set [1] is 30.6 °C. For the same sequence, the folding enthalpy in data set [2] was -12.4 kcal/mol.

Regarding GTATCACGAAAGTGTTAC (((.(((....))).))), in data set [1], the Tm stood at 42.3 °C. Besides, the folding enthalpy in data set [2] is -25.8 kcal/mol.

Take GTATCAGGAAACTGATAC (((((((....))))))): the Tm in data set [1] came out at 54.6 °C. Besides, in data set [2], the folding enthalpy was -39.3 kcal/mol.

Consider GTATCCCGAAAGGGTAC (((.(((....)))))), for which, in data set [1], the Tm is 49 °C. In data set [2], the folding enthalpy was -17.9 kcal/mol.

As for GTATCCGAAAGGAATAC ((((((....))).))), in data set [1], the Tm turned out to be 40.4 °C. Also, the folding enthalpy in data set [2] was -23.2 kcal/mol.

GTATCCGAAAGGAGATAC ((((((....)))..))): in data set [1], the Tm was 34.3 °C. For the same sequence, in data set [2], the folding enthalpy was -15.2 kcal/mol.

Consider GTATCGCGAAAGCGCTAC (((.(((....))).))), for which the Tm in data set [1] stood at 47.9 °C. For the same sequence, the folding enthalpy in data set [2] was -18.4 kcal/mol.

Values taken from the array DNA melting data of Ke et al. (doi:10.1101/2024.01.08.574731).
